Source: PubChem (Sanford-Burnham Center for Chemical Genomics)
FLuc inhib CS = inhibits firefly luciferase, flagging false hits in luciferase inhibition screens; P08659; ATPLite firefly luciferase biochemical luminescence, 10 min; inhibition, % at 10 µM; 200,000 compounds, 1.5% hits;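 active = inhibition above about 50% when tested at 10 µM, limit read from the data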
Target sequence (P08659 whole entry, looked up): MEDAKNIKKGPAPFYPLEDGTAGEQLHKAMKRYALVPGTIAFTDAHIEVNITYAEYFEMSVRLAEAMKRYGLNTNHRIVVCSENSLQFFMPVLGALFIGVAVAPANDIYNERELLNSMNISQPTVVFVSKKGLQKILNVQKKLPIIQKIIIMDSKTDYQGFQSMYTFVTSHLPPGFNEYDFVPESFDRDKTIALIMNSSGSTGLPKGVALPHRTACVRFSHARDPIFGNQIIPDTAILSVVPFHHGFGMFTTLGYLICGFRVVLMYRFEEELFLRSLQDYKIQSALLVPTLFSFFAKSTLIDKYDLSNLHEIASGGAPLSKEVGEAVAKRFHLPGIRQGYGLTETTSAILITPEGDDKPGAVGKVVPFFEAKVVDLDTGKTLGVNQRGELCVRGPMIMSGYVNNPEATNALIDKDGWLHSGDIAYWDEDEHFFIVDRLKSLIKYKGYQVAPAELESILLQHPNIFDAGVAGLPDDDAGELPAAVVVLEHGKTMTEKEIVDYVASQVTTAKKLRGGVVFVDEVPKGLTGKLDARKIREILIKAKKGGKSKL
TRAIL sens C8 = caspase-8 TRAIL sensitization | AID 624354 | NB7+C8 cells + TRAIL, ATPlite viability luminescence | inhibition (viability loss, TRAIL sensitization), % at 10 µM | 360,000 compounds, 1% hits;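 active = compounds causing at least 50% loss of cell viability in the single-dose screen, relative to plate controls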
FLuc stim CS = affects firefly luciferase, flagging false hits in luciferase stimulation screens; ATPlite luciferase biochemical, luminescence, 10 min; 0 = ATP-free wells, 1 = DMSO control; activation factor at 10 µM; 200,000 tested, under 10 active;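 active = luciferase activation factor, scaled between plate controls, of at least 2 with compound at 10 µM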
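System: luciferase plus luciferin reagent, cell-free; medium: PBS as buffer for the ATP substrate; dosing: test compounds dosed from 2 mM stocks in 100% DMSO; timing: 10 min post-reagent at room temperature; measured by: luminescence measurement of luciferase light output; evaluation: luciferase activation, seen as luminescence increase over controls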
PPC-1+TRAIL kill = compounds killing PPC-1 cancer cells with TRAIL present (potentiator screen, no TRAIL-free arm). AID 1443. 220,000 compounds, 0.41% hits. PPC-1 cells + TRAIL, ATPLite viability luminescence. cell killing (% activity), % at 4 µM or 5 µM;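 active = cell killing above 50% in the first pass at 4 µM, then a duplicate retest at 5 µM averaging 50% or more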;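 also: plate controls were cells with TRAIL plus DMSO for no effect and medium-only wells lacking cells for full effect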
Numbers without * were called inactive; . = no result given. Most compounds without a hit are left out; they make up all but 1.5% or so of the library.

SMILES | FLuc inhib CS | TRAIL sens C8 | FLuc stim CS | PPC-1+TRAIL kill
CCCCCc1cc(=O)oc2c(C(CCN3CCCC3)c3cc(OC)c(OC)c(OC)c3)c(OC)cc(OC)c12 (configuration not stated) | . | 53* | . | 11
COCCn1c(=O)[nH]c(=O)c2c1nc(-c1cc(Br)c3c(c1)OCO3)n2Cc1ccccc1 | -4 | -11 | 1 | -7
CCOc1ccc(NC(=O)c2nccnc2CO)cc1 | 63* | 49 | 0.4 | 25
CNc1ncnc2c1ncn2[C@H]1CN(Cc2cccnc2)C[C@@H](CO)O1 | . | -13 | . | .
Cc1n[nH]c(C)c1NC(=O)CSc1nnnn1-c1cccc(F)c1 | . | -8 | . | .
CCc1ccc(/C=C2/SC(=S)N(CCC(=O)Nc3cccnc3)C2=O)cc1 | . | 32 | . | .
CCOc1ccccc1C=C1CCc2ccccc2C1=O | . | 4 | . | .
CCOC(=O)C1=C(COC(=O)COc2ccc(OCC)cc2)NC(=O)NC1C (configuration not stated) | . | -1 | . | .
Cc1nn(-c2nc3ccccc3s2)c(N)c1-c1ccc(Cl)cc1 | 13 | 4 | 0.9 | 26
COc1ccc(CNC[C@@H](CCCCN(C)Cc2ccc(OC)cc2)N2C[C@H](c3ccccc3)N(CCc3ccc(Cl)c(Cl)c3)C(=O)C2=O)cc1 | -4 | 89* | 1 | 7
CCN1/C(=C/c2ccc3ccccc3[n+]2CC)C=Cc2ccccc21 | 14 | 59* | 0.9 | 39
CCN(CC)c1ccc(N=Cc2ccc([N+](=O)[O-])o2)cc1 | 34 | 3 | 0.7 | 53*
N#CCOc1ccccc1/C=C/c1nc2ccccc2c(=O)[nH]1 | . | -6 | . | .
CCOc1ccc(NC(=S)NCc2nc3ccccc3[nH]2)cc1 | -3 | 0 | 1 | .
O=C(Nc1nnc(SCC(=O)N2CCOCC2)s1)c1ccccc1 | 92* | 75* | 0.1 | 71*
Cc1ccc(CC(=O)Nc2cccc(C(=O)Nc3c(C)n(C)n(-c4ccccc4)c3=O)c2)cc1C | . | 0 | . | .
Cc1nc2ccc(NC(=O)Cc3cccc(F)c3)cc2s1 | 4 | 3 | 1 | 3
CCCCc1nc(SCC(=O)Nc2cccc(Cl)c2)n[nH]1 | . | -5 | . | .
Cc1c(Cl)cccc1NC(=S)N=Nc1c(O)n(CN2CCOCC2)c2ccccc12 | -5 | -4 | 1.1 | 53*
N#C/C(=C(/O)c1ccc([N+](=O)[O-])s1)c1nc2ccccc2[nH]1 | . | 44* | . | 26
CCCCc1ccc(-c2nc(N)n[nH]2)cc1 | 68* | 14 | 0.3 | 43
COc1nc(C)nc(Cl)c1NC1=NCCN1 | . | -7 | . | .
Clc1ccc(-n2nnc(-c3cccnc3Cl)n2)cc1Cl | 16 | 17 | 0.8 | 21
Cc1c(NC(=O)COC(=O)c2cc(-c3ccc(-c4ccccc4)cc3)nc3ccccc23)c(=O)n(-c2ccccc2)n1C | 85* | 87* | 0.2 | 81*
Cc1nn(-c2ccccc2Cl)c(Cl)c1/C=N/Nc1nc2ccccc2s1 | 81* | 56* | 0.2 | 46
SMILES | FLuc inhib CS | TRAIL sens C8 | FLuc stim CS | PPC-1+TRAIL kill
CCCOc1ccc(-c2cn3ccccc3n2)cc1[N+](=O)[O-] | 78* | 62* | 0.2 | 47
Cn1c(=O)n(C)c2cc(S(=O)(=O)N3CCN(c4ccccc4)CC3)ccc21 | . | 6 | . | 9
COc1ccc(/C=C2\CCCC3C2=NN(C(=O)COC(=O)CNC(=O)c2ccccc2)C3c2ccc(OC)cc2)cc1 (configuration not stated) | -6 | 59* | 1.1 | 20
Cc1ccc2nc(-c3ccc(SCC(=O)N4CCc5ccccc54)nc3)[nH]c2c1 | 78* | 65* | 0.2 | 56*
Cc1ccc(O)c(N=NC2=C(O)CC(C)(C)CC2=O)c1 | 62* | 63* | 0.4 | 47
COc1cccc(CC2(CO)CCCN(Cc3ccc4c(c3)OCCO4)C2)c1 (configuration not stated) | -7 | -7 | 1.1 | -27
CC(C)/C=N/Nc1nc(-c2ccc(Br)cc2)cs1 | 4 | 23 | 1 | 24
COc1ccccc1C(=O)NCC(=O)NNC(=O)C1COc2ccccc2O1 (configuration not stated) | . | 10 | . | .
Fc1ccccc1-c1nc2ccccc2[nH]1 | 55* | 23 | 0.4 | 22
O=C(COc1ncnc2ccc(Br)cc12)NCc1ccco1 | . | 6 | . | 6
C=CCCC(=O)N1C[C@H]2CON(C)[C@H]2C[C@H]1c1cccc(Br)c1 | . | -2 | . | .
CC(=O)c1cccc(NC(=O)c2cc3ccccn3n2)c1 | 72* | -6 | 0.3 | 40
Cc1ccc(S(=O)(=O)N2CCOCC2)cc1NC(=O)COC(=O)CNC(=O)c1ccc(Oc2ccccc2)cc1 | 73* | 13 | 0.3 | 18
Cc1ccc(/C=N/N=C/c2ccc(C)s2)s1 | 74* | 40 | 0.3 | 25
Cc1ccccc1/C=C/c1nc2ccccc2c(=O)[nH]1 | . | 54* | . | 25
Cc1cc(C)c(S(=O)(=O)NCc2csc(C)n2)c(C)c1 | . | -2 | . | .
O=C(NC(c1ccccc1)c1ccc2ccccc2n1)C1CCN(Cc2ccc(Cl)c(Cl)c2)CC1 (configuration not stated) | . | 11 | . | .
O=[N+]([O-])c1cccc(-c2cn3ccccc3n2)c1 | 28 | 16 | 0.7 | 10
Cc1cccc2sc(NNC(=O)c3ccc(S(=O)(=O)N4CC(C)CC(C)C4)cc3)nc12 (configuration not stated) | -9 | 66* | 1.1 | 27
CC(=Nc1ccccc1)C1=C(O)C(Cc2ccccc2)NC1=O (configuration not stated) | . | -8 | . | .
CC(C)(C)c1ccc(C(=O)Nc2ccccc2Cl)cc1 | 59* | 40 | 0.4 | 21
O=C(CN1CCNCC1)NCCSc1ccc(Cl)cc1 | -1 | 1 | 1 | 7
O=C(N/N=C/c1c[nH]c2ccccc12)c1cc(-c2ccccc2)n[nH]1 | 4 | 4 | 1 | 37
COc1ccc(CNC(=O)Nc2nc(C(N)Cc3ccc(C(F)(F)F)cc3)cs2)cc1 (configuration not stated) | . | 19 | . | .
Cc1cccc(C(C)C)c1NC(=O)C1CN(S(=O)(=O)c2ccccc2)CCN1S(=O)(=O)c1ccccc1 (configuration not stated) | -10 | -15 | 1.1 | -2
SMILES | FLuc inhib CS | TRAIL sens C8 | FLuc stim CS | PPC-1+TRAIL kill
COc1ccc(-c2cc(C(=O)N3CCOCC3)no2)cc1 | . | 51* | . | .
CN(C)c1ccc(C(=O)N=c2sccn2C)cc1[N+](=O)[O-] | . | 33 | . | .
Cc1sc(NC(=O)c2cccc(N3C(=O)CCC3=O)c2)nc1-c1ccccc1 | . | 50* | . | .
CC(C)(C)C(=O)Nc1ccccc1C(=O)OCC(=O)c1ccc2c(c1)OCCO2 | 22 | 2 | 0.8 | 10
CCc1nc2ccc(C(=O)N3CCN(c4ccccc4F)CC3)cc2nc1CC | . | 2 | . | .
Oc1cc(-c2ccncc2)cc2cccnc12 | . | 23 | . | .
CC(C)c1ccc(N=C2NN=C(c3cccs3)CS2)cc1 | 50* | 19 | 0.5 | 18
CCOC(=O)C1CCN(C(=O)Cn2c(=O)c3cccn3c3cccnc32)CC1 | . | 3 | . | .
CC1CCc2c(sc(NC(=O)C3=COCCO3)c2C(N)=O)C1 (configuration not stated) | . | 55* | . | .
CC(C)OC(=O)c1cccnc1N1CCN(c2cccc(Cl)c2)CC1 | -8 | 0 | 1.1 | 22
Cc1ccc(Nc2nc(NCc3ccco3)c3ccccc3n2)cc1 | 6 | 71* | 0.9 | 20
COc1ccc(-c2ccc3ccccc3n2)cc1 | 72* | 58* | 0.3 | 43
CC(=O)NCc1ccc(-c2nc3ccccc3s2)cc1 | 64* | 39 | 0.4 | 32
CC(C)c1nnc(SCC(=O)NC2CCCCC2)n1C | . | -14 | . | .
